Source: PubChem BioAssay (Johns Hopkins Ion Channel Center)
This is a sample that favours compounds with a hit; in the whole collection about 3.7% have one here.
KCNQ1 pot: potentiators or activators of human KCNQ1 potassium channel; P51787; CHO-K1 KCNQ1, thallium flux FluxOR fluorescence; hits give high values; B-score at 10 µM; 0.35% of 310,000 active;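 active = fluorescence ratio B-score, a plate-corrected score, at least three library SD, with initial intensity B-score within 5 SD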
Target sequence (P51787 whole entry, looked up): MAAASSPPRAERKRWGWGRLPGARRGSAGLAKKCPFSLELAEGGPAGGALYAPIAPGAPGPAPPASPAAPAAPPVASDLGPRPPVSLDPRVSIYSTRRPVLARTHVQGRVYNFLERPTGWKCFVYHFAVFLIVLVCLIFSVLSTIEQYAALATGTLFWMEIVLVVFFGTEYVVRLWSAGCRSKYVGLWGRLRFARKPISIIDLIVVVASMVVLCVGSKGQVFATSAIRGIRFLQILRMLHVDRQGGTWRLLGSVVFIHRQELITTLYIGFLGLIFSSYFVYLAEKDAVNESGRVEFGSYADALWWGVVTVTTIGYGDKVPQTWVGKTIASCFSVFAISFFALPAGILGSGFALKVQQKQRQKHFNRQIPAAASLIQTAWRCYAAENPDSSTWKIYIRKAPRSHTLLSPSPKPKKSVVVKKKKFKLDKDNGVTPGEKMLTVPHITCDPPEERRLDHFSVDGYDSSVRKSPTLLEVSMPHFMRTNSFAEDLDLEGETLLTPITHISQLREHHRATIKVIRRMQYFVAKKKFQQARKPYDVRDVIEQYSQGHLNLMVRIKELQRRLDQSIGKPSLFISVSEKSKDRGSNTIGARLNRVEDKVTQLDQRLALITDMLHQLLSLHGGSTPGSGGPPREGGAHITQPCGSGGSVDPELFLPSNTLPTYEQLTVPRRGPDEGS
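Test system: CHO-K1 cells stably expressing KCNQ1 / Medium: assay buffer / Also added: depolarizing K+/Tl+ stimulus, K2SO4 and Tl2SO4 each 12.5 mM in 5x stock / Incubation: 90 min dye loading and 20 min compound exposure, both at room temperature / Signal: thallium influx via FluxOR fluorescence, kinetic imaging / Evaluation: B score of baseline-normalized fluorescence ratio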
KCNK3 block: human KCNK3 channel inhibition, primary screen | B-score at 10 µM | 0.84% of 340,000 active | O14649 | CHO-KCNK3 thallium flux, FluxOR fluorescence; hits give low values;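 active = B-score under library mean minus 4 SD, starting fluorescence ratio at most library mean plus 5 SD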;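 note: more negative B-score means stronger inhibition of thallium flux through KCNK3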
hERG rescue: shields human hERG channel from block by proarrhythmic agents; 0.51% of 310,000 active; CHO-hERG, FluxOR thallium flux, dofetilide IC70 present; activation (rescue from dofetilide block), less the hit threshold, % at 10 µM; Q12809;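 active = activation above the mean of controls blocked by dofetilide plus 5 SD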;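 note: thallium influx through hERG after potassium depolarization seen as dye fluorescence rise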
KCNK9 block: human KCNK9 channel inhibition; Q9NPC2; HEK293 KCNK9, FluxOR thallium flux fluorescence; hits give low values; B-score at 10 µM; 1.2% of 310,000 active; AID 488922;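 active = ratio B-score over 3 SD below the library mean, with starting fluorescence within 5 SD of its mean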;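 note: negative B-score means less thallium flux so channel inhibition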
Kir21 inh: inhibitors of mouse Kir2.1 inward-rectifier potassium channel | AID 1672 | 0.85% of 310,000 active | P35561 | B-score at 10 µM | HEK293-Kir2.1, FluxOR thallium flux fluorescence; hits give low values;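 active = fluorescence ratio B-score at or below minus 3 SD of library scores, with starting-brightness B-score within 2 SD, cut at about -4.2 in these data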;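 note: channel flux triggered by added potassium and thallium sulfate stimulus; B-score of peak minus minimum fluorescence over baseline after thallium stimulus; more negative B-score means stronger Kir2.1 block with less thallium influx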
KCNQ1 inh: blocks the human KCNQ1 potassium channel; CHO-K1 KCNQ1, FluxOR thallium flux fluorescence; hits give high values; B-score at 10 µM; 1.3% of 310,000 active; AID 2642; P51787;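 active = compounds whose thallium flux B-score, printed positive for inhibition, exceeds three library SD while starting fluorescence stays within three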;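 note: channel opened by potassium depolarization with thallium stimulus after 20 min compound exposure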
KCNK9 inh conf: confirmation of human KCNK9 potassium channel inhibitors | 43% of 4,900 active | HEK293 KCNK9 cells, FluxOR thallium flux fluorescence | inhibition, % at 10 µM | shares compounds with KCNK9 block;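 active = thallium signal inhibited by more than 5 SD of the compound-free buffer control wells, on both duplicate plates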
Kir21 sel: mouse Kir2.1 off-target activity of KCNK9 modulators | inhibition, % at 10 µM | shares compounds with KCNK9 block | Kir2.1 cells, FluxOR thallium flux fluorescence | AID 492993 | 4% of 4,900 active;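 active = thallium signal drop more than 5 SD beyond the mean of the no-compound control wells, seen in both duplicate plates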;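 note: signal is fluorescence rise after thallium addition divided by baseline fluorescence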
KCNK9 uninduced: non-induced cell nonspecific activity of KCNK9 modulators; shares compounds with KCNK9 block; non-induced KCNK9-HEK293, FluxOR thallium flux; inhibition, % at 10 µM; 40% of 4,900 active; AID 492997;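 active = thallium signal drop beyond 5 SD of the untreated control mean, on both duplicate plates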
Of the large screens only hits and unclear results are named; the others gave an inactive call (follow-up assays come after a bar, where shown).

O=[N+]([O-])c1ccc(NCc2ccc(Cl)cc2)nc1	none
COc1cc(/C=N/NC(=O)C23CC4CC(CC(C4)C2)C3)cc(Br)c1O	none
CCc1cc(C(=O)N2CCCC(N3CCN(c4cccc(C(F)(F)F)c4)CC3)C2)n(C)n1 (centres undefined)	none | KCNK9 inh conf inactive | Kir21 sel inactive | KCNK9 uninduced inactive
CN1C2CCC1/C(=C\c1ccc(F)cc1)C(=O)/C2=C/c1ccc(F)cc1	none
O=C(Nc1cccc(-c2nc3ccccc3s2)c1)c1cccs1	KCNK9 block -10 | KCNK9 inh conf 49% | Kir21 sel inactive | KCNK9 uninduced 26%
CCCC(=O)NC(=S)Nc1ccc(S(=O)(=O)N2CCc3ccccc32)cc1	none
CCOC(=O)N1CCN(C(=O)c2ccc3c(=O)n(CCC4=CCCCC4)c(=S)[nH]c3c2)CC1	none
Cc1cc(Cl)ccc1C(=O)C1CCCN(C(=O)c2cnn(C(C)C)c2)C1 (centres undefined)	none | KCNK9 inh conf inactive | Kir21 sel inactive | KCNK9 uninduced inactive
CCCCn1c(NS(=O)(=O)c2ccccc2)c(S(=O)(=O)c2ccc(C)cc2)c2nc3ccccc3nc21	none
CCO[C@H]1OC(C(N)=O)=C[C@@H](C)[C@@H]1CCCO	none
O=C(Nc1ccc(Cl)cc1Cl)c1ccc(-c2ccccc2)cc1	none
CCOc1ccccc1CNCc1ccc(C(=O)O)cc1	none
Cc1ccc(N(CC(=O)N2CCCC2)S(C)(=O)=O)c(C)c1	none
O=C(COc1ccc2ccccc2c1)Nc1cccnc1Cl	none
COc1ccc(N2CCCn3c2nc2c3c(=O)n(Cc3ccc(C)cc3)c(=O)n2C)c(OC)c1	none | KCNK9 inh conf inactive | Kir21 sel inactive | KCNK9 uninduced inactive
S=C(c1cn(Cc2ccc(Br)cc2)c2ccccc12)N1CCOCC1	KCNK9 block -10 | KCNK9 inh conf 34% | Kir21 sel inactive | KCNK9 uninduced 40%
CSCCC(NC(=O)COc1ccccc1)C(=O)N1CCCC(C)C1 (centres undefined)	none
COc1c(C)cc(C(=O)C2CCCN(C(=O)c3cc(C)n(C)n3)C2)cc1C (centres undefined)	none
O=Cc1cc(N=Nc2cccc(C(=O)O)c2)ccc1O	none
Cc1cc(S(=O)(=O)N2CCCCCC2)c(Cl)cc1Cl	none | KCNK9 inh conf inactive | Kir21 sel inactive | KCNK9 uninduced inactive
CN1c2ccccc2C(C)(C)[C@]12C=Cc1cc(O)ccc1O2	Kir21 inh -5.9, KCNQ1 inh 13 | KCNK9 inh conf inactive | Kir21 sel 33% | KCNK9 uninduced inactive
Cc1cccc(-n2nc(C(=O)Nc3ccccc3)n3c(=O)cc(-c4ccccc4)nc23)c1	none | KCNK9 inh conf inactive | Kir21 sel inactive | KCNK9 uninduced inactive
Nc1cc2c(cc1[N+](=O)[O-])OCCO2	none
O=C(/C=C/c1cccs1)NNC(=O)c1ccccc1	none (no result: KCNQ1 pot, hERG rescue, KCNK9 block, Kir21 inh, KCNQ1 inh)
N#C/C(=C/c1ccc(-c2ccc(S(=O)(=O)N3CCOCC3)cc2)o1)C(=O)NC1CC1	none (no result: KCNQ1 pot, hERG rescue, KCNK9 block, Kir21 inh, KCNQ1 inh)
O=[N+]([O-])c1ccccc1-c1ccc(C(=S)N2CCN(c3ccccc3)CC2)o1	none | KCNK9 inh conf inactive | Kir21 sel inactive | KCNK9 uninduced inactive
FC(F)(F)c1cccc(OCCN2CCN(Cc3ccccc3)CC2)c1	none | KCNK9 inh conf inactive | Kir21 sel inactive | KCNK9 uninduced inactive
Cc1ccc(C)c(OCC(O)CN2CCC(CN3C(=O)c4cccc5cccc(c45)C3=O)CC2)c1 (centres undefined)	none | KCNK9 inh conf inactive | Kir21 sel inactive | KCNK9 uninduced inactive
O=C1C(NS(=O)(=O)c2cccs2)=C(N2CCN(Cc3ccccc3)CC2)C(=O)c2ccccc21	none | KCNK9 inh conf inactive | Kir21 sel inactive | KCNK9 uninduced inactive
O=C(/C=C/c1ccccc1)NC(NC(=S)Nc1ccc(Cl)cc1Cl)C(Cl)(Cl)Cl (centres undefined)	none | KCNK9 inh conf inactive | Kir21 sel inactive | KCNK9 uninduced inactive
CCc1ccc(N(CC)C(=O)c2ccc3c(Cl)c4c(nc3c2)CCC4)cc1	none | KCNK9 inh conf inactive | Kir21 sel inactive | KCNK9 uninduced 27.0%
COc1ccc(CC2(c3ccccc3)NC(=O)NC2=O)cc1 (centres undefined)	none (no result: KCNQ1 pot, hERG rescue, KCNK9 block, Kir21 inh, KCNQ1 inh)
COc1ccc(S(=O)(=O)NNC(=O)c2csc(-n3nc(C)cc3C(F)(F)F)n2)cc1OC	none
CC(C)Oc1ccc(Cc2cnc(N)nc2N)cc1	none
Cc1ccc(NC(=O)C2CCN(c3ncnc4sc(C)c(C)c34)CC2)cc1S(=O)(=O)N(C)C	none
CC(=O)N1c2ccc3ccccc3c2C(C)CC12CCCCC2 (centres undefined)	KCNK9 block -12 | KCNK9 inh conf 68% | Kir21 sel inactive | KCNK9 uninduced 48%
NS(=O)(=O)c1ccc(NC(=O)CN2CCc3ccccc3C2)cc1	none
CC(C)Cc1nnc(NC(=O)C2CSC3(C)CCC(=O)N23)s1 (centres undefined)	none
Cc1ccc(-c2onc3ccc(C(=O)/C=C/N(C)C)cc23)cc1	none
CC1CCCCN1S(=O)(=O)c1ccccc1[N+](=O)[O-] (centres undefined)	none
O=C(CN1CCN(c2ccccc2Cl)CC1)NC1CCCc2ccccc21 (centres undefined)	none | KCNK9 inh conf inactive | Kir21 sel inactive | KCNK9 uninduced inactive
S=C(c1cn(Cc2ccccc2)c2ccccc12)N1CCOCC1	none
CN(CC(=O)Nc1cccc(F)c1)C(=O)C1CCN(S(=O)(=O)c2ccc3c(c2)OCCO3)CC1	none
O=c1nc(SCc2ccc(Cl)cc2)nc(-c2ccccc2)[nH]1	none | KCNK9 inh conf inactive | Kir21 sel inactive | KCNK9 uninduced inactive
